Laboratory results from ChEMBL document CHEMBL1122607, “Heterocyclic analogues of chlorcyclizine with potent hypolipidemic activity” (J Med Chem, 1984).

Legend:
Rattus norvegicus [1] = assay: Hypolipidemic activity was measured as reduction in rat serum cholesterol after oral administration in male Wistar rats at 30 mg / (kg day); format: functional
Outline: (§1)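 Cholesterol-fed rats given the test compound orally by gavage on the last 3 days, with controls receiving vehicle (0.5% tragacanth mucilage). After overnight starvation, rats were killed under CO2 3 h after the last dose and bled by cardiac puncture. Serum cholesterol and triglyceride were measured by autoanalyzer and expressed as percentage reduction from control levels, with Student's t test.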

Rattus norvegicus [2] = assay: Hypolipidemic activity was measured as reduction in rat serum triglyceride after oral administration in male Wistar rats at 30 mg / (kg day); format: functional; outline: as §1
[3] = The therapeutic safety margin (TSM) is the ratio of the minimum lethal dose (mg/kg)to the MED; format: ADME, organism-based; details: in vivo
Outline: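 Young male Wistar rats, eight per group, on cholesterol/cholic acid-supplemented or normal diet; graded oral gavage doses daily for 14 days; vehicle controls (0.5% tragacanth mucilage). Mortalities recorded to give the minimum lethal daily dose. After overnight fasting, serum cholesterol assayed by autoanalyzer. MED is the dose giving a significant (t test) 30% cholesterol fall, from the log dose/response curve. TSM = minimum lethal dose/MED.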

Rattus norvegicus [4] = assay: Hypolipidemic activity was measured as reduction in rat serum triglyceride after oral administration in male Wistar rats at 10 mg / (kg day); format: functional; outline: as §1
Rattus norvegicus [5] = assay: Hypolipidemic activity was measured as reduction in rat serum cholesterol after oral administration in male Wistar rats at 10 mg / (kg day); format: functional; outline: as §1
Rattus norvegicus [6] = assay: Hypolipidemic activity was measured as reduction in rat serum triglyceride after oral administration in male Wistar rats at 3 mg / (kg day); format: functional; outline: as §1
Rattus norvegicus [7] = assay: Hypolipidemic activity was measured as reduction in rat serum triglyceride after oral administration in male Wistar rats at 100 mg / (kg day); format: functional; outline: as §1
Rattus norvegicus [8] = assay: Hypolipidemic activity was measured as reduction in rat serum cholesterol after oral administration in male Wistar rats at 1 mg / (kg day); format: functional; outline: as §1
Rattus norvegicus [9] = assay: Hypolipidemic activity was measured as reduction in rat serum cholesterol after oral administration in male Wistar rats at 3 mg / (kg day); format: functional; outline: as §1
Rattus norvegicus [10] = assay: Hypolipidemic activity was measured as reduction in rat serum cholesterol after oral administration in male Wistar rats at 100 mg/(kg day); format: functional; outline: as §1
Rattus norvegicus [11] = assay: Hypolipidemic activity was measured as reduction in rat serum triglyceride after oral administration in male Wistar rats at 1 mg / (kg day); format: functional; outline: as §1
Rattus norvegicus [12] = assay: Minimum effective dose (MED) is the dose (mg/kg)that cause significant reduction in serum cholesterol of 30% compared to concurrent controls.; format: functional; set-up: unit: mg/kg
Outline: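 MED was calculated from the log dose/response curve as the dose giving a statistically significant 30% fall in serum cholesterol versus concurrent controls. Measured in the 3-day oral cholesterol-fed rat screen, or in a 2-week test: groups of eight young male Wistar rats on cholesterol/cholic acid-supplemented or normal diet, dosed orally by gavage daily for 14 days, vehicle 0.5% tragacanth mucilage.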

Rattus norvegicus [13] = assay: Hypolipidemic activity was measured as reduction in rat serum triglyceride after oral administration in male Wistar rats at 200 mg / (kg day); format: functional; outline: as §1
Rattus norvegicus [14] = assay: Hypolipidemic activity was measured as reduction in rat serum cholesterol after oral administration in male Wistar rats at 200 mg / (kg day); format: functional; outline: as §1
Rattus norvegicus [15] = assay: Hypolipidemic activity was measured as reduction in rat serum triglyceride after oral administration in male Wistar rats at 50 mg / (kg day); format: functional; outline: as §1
Rattus norvegicus [16] = assay: Hypolipidemic activity was measured as reduction in rat serum cholesterol after oral administration in male Wistar rats at 50 mg / (kg day); format: functional; outline: as §1
Rattus norvegicus [17] = assay: Hypolipidemic activity was measured as reduction in rat serum cholesterol after oral administration in male Wistar rats at 20 mg / (kg day); format: functional; outline: as §1
Rattus norvegicus [18] = assay: Hypolipidemic activity was measured as reduction in rat serum triglyceride after oral administration in male Wistar rats at 20 mg / (kg day); format: functional; outline: as §1

Structure (SMILES)	Reduction (Rattus norvegicus [1]) [%]	Reduction (Rattus norvegicus [2]) [%]	therapeutic safety margin (minimum lethal dose / MED) [3]	Reduction (Rattus norvegicus [4]) [%]	Reduction (Rattus norvegicus [5]) [%]	Reduction (Rattus norvegicus [6]) [%]	Reduction (Rattus norvegicus [7]) [%]	Reduction (Rattus norvegicus [8]) [%]	Reduction (Rattus norvegicus [9]) [%]	Reduction (Rattus norvegicus [10]) [%]	Reduction (Rattus norvegicus [11]) [%]	MED (Rattus norvegicus [12])	Reduction (Rattus norvegicus [13]) [%]	Reduction (Rattus norvegicus [14]) [%]	Reduction (Rattus norvegicus [15]) [%]	Reduction (Rattus norvegicus [16]) [%]	Reduction (Rattus norvegicus [17]) [%]	Reduction (Rattus norvegicus [18]) [%]
Cc1cnsc1C(c1ccc(C(C)C)cc1)N1CCN(CCO)CC1 (centres undefined)	82	69	30	48	69	8	97	10	30	87	3	3	–	–	–	–	–	–
Cc1ccc(C(c2cc(C)ns2)N2CCN(C)CC2)c(C)c1 (centres undefined)	1	31	–	–	–	–	–	–	–	–	–	–	52	56	–	–	–	–
Cc1ccccc1C(c1c(C)noc1C)N1CCN(C)CC1 (centres undefined)	28	21	–	–	–	–	75	–	–	80	–	–	84	88	–	–	–	–
CC(C)COc1ccccc1C(c1ccns1)N1CCN(C)CC1 (centres undefined)	49	50	–	15	1	–	–	–	–	–	–	18	85	85	–	–	–	–
Cc1cc(C(c2ccc(C(C)C)cc2)N2CCN(C)CC2)sn1 (centres undefined)	–	–	15	–	28	–	85	–	16	63	–	9	–	–	72	45	–	–
Cc1cc(C(c2ccccc2Cl)N2CCN(C)CC2)sn1 (centres undefined)	–	–	15	–	–	–	44	–	–	61	–	30	–	–	50	63	16	8
CN1CCN(C(c2ccns2)c2ccccc2Cl)CC1 (centres undefined)	–	–	5	12	31	–	52	–	–	67	–	10	–	–	–	–	43	15
Cc1cnsc1C(c1ccc(C(C)C)cc1)N1CCN(CC(C)O)CC1 (centres undefined)	50	65	12	22	45	22	81	–	8	64	–	5	–	–	–	–	–	–
Cc1cnsc1C(c1ccc(C(C)C)cc1)N1CCN(CCCO)CC1 (centres undefined)	75	55	20	48	63	17	78	–	19	80	–	5	–	–	–	–	–	–
Cc1ccc(C(c2ccns2)N2CCN(C)CC2)cc1 (centres undefined)	4	9	–	–	–	–	–	–	–	–	–	–	36	30	–	–	–	–
CCCc1ccc(C(c2ccns2)N2CCN(C)CC2)cc1 (centres undefined)	65	34	20	7	48	18	–	–	31	–	–	3	86	82	–	–	–	–
Cc1noc(C)c1C(=C1CCNCC1)c1ccc(C(C)C)cc1	83	83	–	46	65	6	89	6	44	89	41	–	–	–	–	–	–	–
CCCCc1ccc(C(c2cc(C)ns2)N2CCN(C)CC2)cc1 (centres undefined)	–	–	–	–	–	–	–	–	–	–	–	–	66	75	25	45	–	–
Cc1cc(C(c2ccc(C(C)C)cc2)N2CCNCC2)sn1 (stereo in doubt; 33)	67	66	< 10	38	43	26	–	–	2	–	–	8	–	–	–	–	–	–
